In ChEMBL document CHEMBL3576775 (Eur J Med Chem, 2015) one finds IC50, Ki and Ka data, which are given here for 15 molecules.

Experiment [1] is described as follows: Inhibition of soyabean 5-LOX using arachidonic acid as substrate by microplate scanning spectrophotometer analysis. On the set-up: species or system Glycine max. The essentials: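 Soybean lipoxygenase in assay buffer was mixed with compound (DMSO solutions at 0.01 to 100 μM, 1:10 into enzyme solution). Reaction started with arachidonic acid; plate shaken 5 min, chromogen added, shaken 5 min, read at 490 nm. Blanks and positive controls included. Duplicates, deviation <5%, averaged; percent inhibition calculated from activity.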

The target of experiment [2] is T1, Prostaglandin G/H synthase 1 (Ovis aries, UniProt P05979).
T1 sequence (P05979 whole entry): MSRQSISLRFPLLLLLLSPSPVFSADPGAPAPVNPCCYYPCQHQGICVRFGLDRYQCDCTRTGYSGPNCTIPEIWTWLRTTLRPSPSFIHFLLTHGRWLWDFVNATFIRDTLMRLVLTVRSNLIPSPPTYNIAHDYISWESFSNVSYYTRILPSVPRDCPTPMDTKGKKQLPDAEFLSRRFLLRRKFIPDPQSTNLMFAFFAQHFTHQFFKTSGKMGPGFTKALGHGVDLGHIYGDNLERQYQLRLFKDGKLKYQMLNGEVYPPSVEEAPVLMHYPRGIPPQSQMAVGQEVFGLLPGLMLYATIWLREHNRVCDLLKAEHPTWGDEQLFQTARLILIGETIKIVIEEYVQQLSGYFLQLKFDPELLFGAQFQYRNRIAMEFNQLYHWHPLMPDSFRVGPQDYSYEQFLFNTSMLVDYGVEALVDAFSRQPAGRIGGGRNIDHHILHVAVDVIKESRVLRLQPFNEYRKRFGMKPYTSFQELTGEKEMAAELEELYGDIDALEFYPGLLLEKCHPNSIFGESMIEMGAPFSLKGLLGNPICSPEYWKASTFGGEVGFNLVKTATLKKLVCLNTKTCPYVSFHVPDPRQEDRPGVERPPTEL
Description: Inhibition of ovine COX-1 assessed as PGF2alpha formation using arachidonic acid as substrate pretreated with compound for 20 mins prior to substrate addition by spectrophotometric analysis.

Experiment [3] in a line: Competitive inhibition of soyabean 5-LOX by UV-Visible spectrophotometry. On the set-up: species or system Glycine max.
In experiment [4] the target is T2, Prostaglandin G/H synthase 2 (Homo sapiens, UniProt P35354).
T2 sequence (P35354 whole entry): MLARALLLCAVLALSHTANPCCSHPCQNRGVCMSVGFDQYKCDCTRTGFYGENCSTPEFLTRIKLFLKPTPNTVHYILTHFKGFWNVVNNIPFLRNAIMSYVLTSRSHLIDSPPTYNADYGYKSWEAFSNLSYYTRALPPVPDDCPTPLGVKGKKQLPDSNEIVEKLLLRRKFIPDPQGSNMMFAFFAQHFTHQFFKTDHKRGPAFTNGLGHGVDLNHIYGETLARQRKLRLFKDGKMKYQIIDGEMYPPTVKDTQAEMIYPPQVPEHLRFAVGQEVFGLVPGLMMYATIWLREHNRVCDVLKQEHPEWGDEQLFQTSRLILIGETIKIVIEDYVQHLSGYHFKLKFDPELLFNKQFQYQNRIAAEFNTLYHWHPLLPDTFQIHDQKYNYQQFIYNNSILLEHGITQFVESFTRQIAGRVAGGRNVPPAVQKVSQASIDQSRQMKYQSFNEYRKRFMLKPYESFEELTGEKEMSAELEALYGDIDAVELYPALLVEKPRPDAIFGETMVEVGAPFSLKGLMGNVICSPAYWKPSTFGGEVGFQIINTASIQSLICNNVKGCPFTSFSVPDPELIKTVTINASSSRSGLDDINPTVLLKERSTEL
Description: Competitive inhibition of human recombinant COX-2 by UV-Visible spectrophotometry. An outline of the steps:
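Double reciprocal plot from UV-vis absorbance change at the maximum. Arachidonic acid in HEPES:DMSO (1:1) added in 5 µl increments (each giving 50 µM final) to a fixed enzyme concentration. Repeated with inhibitor at fixed 10 µM and 20 µM. Type of inhibition taken from where the extrapolated trails meet; also from IC50 versus Ki comparison.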

For experiment [5], the target named is T3, Prostaglandin G/H synthase 2 (Homo sapiens) (UniProt P35354).
T3 sequence (whole entry): T2 sequence (P35354 whole entry)

Where only a bound is given, the exact number is not on record here.

In general, IC50 refers to the concentration that inhibits the measured activity by half. As to `COC(=O)[C@@H](Cc1c[nH]c2ccccc12)NC(=O)CNC(=O)C(=O)c1cn(S(=O)(=O)c2ccc(C)cc2)c2ccccc12`, the IC50 was determined as 12.2 µM in experiment [1] and 65.5 µM in experiment [2].
On the same counts, the results for `COC(=O)CNC(=O)[C@@H](Cc1c[nH]c2ccccc12)NC(=O)C(=O)c1cn(S(=O)(=O)c2ccc(C)cc2)c2ccccc12` are 8.38 µM and 71.3 µM.
On the same counts, the results for `Cc1ccc(S(=O)(=O)n2cc(C(=O)C(=O)NCC(=O)N[C@H](Cc3c[nH]c4ccccc34)C(=O)O)c3ccccc32)cc1` are 15.2 µM and 98.3 µM.
Consider `Cc1ccc(S(=O)(=O)n2cc(C(=O)C(=O)N[C@@H](Cc3c[nH]c4ccccc34)C(=O)O)c3ccccc32)cc1`, for which the values for the IC50 in experiment [1] and in experiment [2] were 0.01 µM and 87.2 µM, respectively.
The like results for `Cc1ccc(S(=O)(=O)n2cc(C(=O)C(=O)NCC(=O)O)c3ccccc32)cc1` were, in that order, 0.0086 µM and 90.1 µM.
On the same counts, the results for `Cc1ccc(S(=O)(=O)n2cc(C(=O)C(=O)N[C@H](Cc3c[nH]c4ccccc34)C(=O)NCC(=O)O)c3ccccc32)cc1` are 5.61 µM and over 100 µM.
The molecule `CC(C)(C)Sc1c(CC(C)(C)C(=O)O)n(Cc2ccc(Cl)cc2)c2ccc(OCc3ccc4ccccc4n3)cc12` [QUIFLAPON] had an IC50 in experiment [1] of 1.6 µM.
For `NS(=O)(=O)c1ccc(-n2nc(C(F)(F)F)cc2-c2ccc(Br)cc2)cc1`, the IC50 in experiment [2] stood at 13 µM.
In general, Ki refers to a measure of affinity in units of concentration, obtained from inhibition or displacement. For the molecule `COC(=O)[C@H](Cc1c[nH]c2ccccc12)NC(=O)CNC(=O)C(=O)c1cn(S(=O)(=O)c2ccc(C)cc2)c2ccccc12`, the IC50 was 1 µM in experiment [1] and 90.9 µM in experiment [2]. The Ki was 0.753 µM in experiment [3] and 1.34 µM in experiment [4]. For the same molecule, the Ka came to 7.7 ×10⁴ /M in the experiment with Glycine max and 9.87 ×10³ /M in experiment [5].
Turning to `Cc1ccc(S(=O)(=O)n2cc(C(=O)C(=O)N[C@H](Cc3cnc[nH]3)C(=O)N[C@H](CCC(=O)O)C(=O)O)c3ccccc32)cc1`, the results for the IC50 in experiment [1] and in experiment [2] were 2.33 µM and 151 µM, respectively.
Take `COC(=O)CNC(=O)CNC(=O)C(=O)c1cn(S(=O)(=O)c2ccc(C)cc2)c2ccccc12`: the IC50 came out at 0.1 µM in experiment [1] and 104 µM in experiment [2]. The Ki in experiment [3] stood at 0.097 µM; in experiment [4] it was 4.66 µM. Moreover, the Ka came out at 2.08 ×10⁵ /M in the experiment on Glycine max and 1.81 ×10² /M in experiment [5].
On to `COC(=O)CC[C@@H](NC(=O)[C@@H](Cc1cnc[nH]1)NC(=O)C(=O)c1cn(S(=O)(=O)c2ccc(C)cc2)c2ccccc12)C(=O)OC`, for which the IC50 amounted to 3.7 µM in experiment [1] and 20.2 µM in experiment [2].
In the case of `Cc1ccc(S(=O)(=O)n2cc(C(=O)C(=O)N[C@@H](Cc3cnc[nH]3)C(=O)O)c3ccccc32)cc1`, the IC50 in experiment [1] was 2.8 µM; in experiment [2] it was over 100 µM.
Regarding `COC(=O)CNC(=O)[C@H](Cc1c[nH]c2ccccc12)NC(=O)C(=O)c1cn(S(=O)(=O)c2ccc(C)cc2)c2ccccc12`, the IC50 in experiment [1] was determined as 0.8 µM; in experiment [2], 9.89 µM. In addition, the Ki in experiment [3] was found to be 0.946 µM; in experiment [4], 2.9 µM. Moreover, the figures for the Ka (with Glycine max; in experiment [5]) were 5.6 ×10⁴ /M and 7.91 ×10³ /M, respectively.
Turning to `COC(=O)CC[C@H](NC(=O)[C@H](Cc1cnc[nH]1)NC(=O)C(=O)c1cn(S(=O)(=O)c2ccc(C)cc2)c2ccccc12)C(=O)OC`, the values for the IC50 in experiment [1] and in experiment [2] were 0.6 µM and 76.5 µM, respectively. In addition, the Ki in experiment [3] worked out at 0.356 µM; in experiment [4], 0.983 µM. Moreover, the Ka with Glycine max stood at 3.02 ×10⁵ /M; in experiment [5], 4.43 ×10⁴ /M.
